Laboratory results as given in ChEMBL document CHEMBL1146509, “Periconicins, two new fusicoccane diterpenes produced by an endophytic fungus Periconia sp. with antibacterial activity” (2004).
≈ marks a conversion by molar mass, not a printed value.

Key:
Staphylococcus aureus = test: Antibacterial activity against Staphylococcus aureus ATCC 6538p after 24 hrs by twofold microtiter broth dilution method; type: functional
In short: (§1)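 Two-fold serial dilutions in DMSO added to standard methods (SM) broth in 96-well plates, final 0.5% DMSO; wells inoculated from overnight culture at 10^5 CFU/mL; incubated 37 °C for 24 h; MIC taken as lowest concentration with no visible growth. Strains from ATCC or Institute for Fermentation, Osaka stock collections.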

Escherichia coli = test: Antibacterial activity against Escherichia coli ATCC 25922 after 24 hrs by twofold microtiter broth dilution method; type: functional; in short: as §1
Salmonella typhimurium = test: Antibacterial activity against Salmonella typhimurium ATCC 14028 after 24 hrs by twofold microtiter broth dilution method; type: functional, Salmonella enterica subsp. enterica serovar Typhimurium; in short: as §1
[1] = test system: Staphylococcus epidermidis; test: Antibacterial activity against Staphylococcus epidermidis ATCC 12228 after 24 hrs by twofold microtiter broth dilution method; type: functional; in short: as §1
Klebsiella pneumoniae = test: Antibacterial activity against Klebsiella pneumoniae IFO 13541 after 24 hrs by twofold microtiter broth dilution method; type: functional; in short: as §1
Proteus vulgaris = test: Antibacterial activity against Proteus vulgaris ATCC 3851 after 24 hrs by twofold microtiter broth dilution method; type: functional; in short: as §1
Micrococcus luteus = test: Antibacterial activity against Micrococcus luteus IFO 12708 after 24 hrs by twofold microtiter broth dilution method; type: functional; in short: as §1
Bacillus subtilis = test: Antibacterial activity against Bacillus subtilis ATCC 6633 after 24 hrs by twofold microtiter broth dilution method; type: functional; in short: as §1
[2] = Salmonella enterica, ATCC 14028, 24 h

Compound | MIC (Staphylococcus aureus) [µg/mL] | MIC (Escherichia coli; ATCC 25922, 24 h) [µg/mL] | MIC (Salmonella typhimurium; [2]) [µg/mL] | MIC ([1]; ATCC 12228, 24 h) [µg/mL] | MIC (Klebsiella pneumoniae; IFO 13541, 24 h) [µg/mL] | MIC (Proteus vulgaris; ATCC 3851, 24 h) [µg/mL] | MIC (Micrococcus luteus; IFO 12708, 24 h) [µg/mL] | MIC (Bacillus subtilis; ATCC 6633, 24 h) [µg/mL] | MIC (Escherichia coli) [µg/mL] | MIC (Salmonella typhimurium; Salmonella enterica subsp. enterica serovar Typhimurium) [µg/mL] | MIC [1] [µg/mL] | MIC (Klebsiella pneumoniae) [µg/mL] | MIC (Proteus vulgaris) [µg/mL] | MIC (Micrococcus luteus) [µg/mL] | MIC (Bacillus subtilis) [µg/mL]
CC(C)C1=C2C/C=C(/C=O)[C@@H]3C(=O)[C@@H](O)[C@@H](C)[C@H]3C[C@]2(C)CC1 [PERICONICIN A] | 12.5 (≈ 39.5 µM) | 100 (≈ 316 µM) | 6.25 (≈ 19.8 µM) | 12.5 (≈ 39.5 µM) | 3.12 (≈ 9.86 µM) | 6.25 (≈ 19.8 µM) | 25 (≈ 79 µM) | 3.12 (≈ 9.86 µM) |  |  |  |  |  |  | 
CC(CO)C1=C2C/C=C(/C=O)[C@@H]3C(=O)[C@@H](O)[C@@H](C)[C@H]3C[C@]2(C)CC1 (some centres undefined) [PERICONICIN B] | 50 (≈ 150 µM) | > 100 | 50 (≈ 150 µM) | 100 (≈ 301 µM) | 25 (≈ 75.2 µM) | 50 (≈ 150 µM) | > 100 | 25 (≈ 75.2 µM) |  |  |  |  |  |  | 
GENTAMICIN | 3.12 |  |  |  |  |  |  |  | 1.56 | 3.12 | 3.12 | 12.5 | 6.25 | 6.25 | 3.12
